The values that follow come from ChEMBL document CHEMBL1143769, “Ezetimibe analogs with a reorganized azetidinone ring: Design, synthesis, and evaluation of cholesterol absorption inhibitions” (2007).

For test [1], the system named is Rattus norvegicus. As to the kind of experiment: Decrease in total cholesterol levels in high-cholesterol diet fed Wistar rat at 4 mg/kg/day. The format is functional. Further details: scale not given: the % may be the effect or the level left. The method, boiled down:
(§1)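 Rats fed a high-cholesterol, high-fat diet; drug suspended in 0.5% sodium carboxymethyl cellulose (40 mg/100 ml) and given intragastrically at 4 mg/kg/day. After a 16 h fast, tail blood was collected and serum total cholesterol and LDL-cholesterol measured. 8–18 rats per group; percent change calculated against high-cholesterol-diet animals.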

For test [2], the system named is Rattus norvegicus. As to the kind of experiment: Decrease in LDL-cholesterol levels in high-cholesterol diet fed Wistar rat at 4 mg/kg/day. The format is functional. On the set-up: scale not given: the % may be the effect or the level left. The method, boiled down:
as §1

Turning to `O=C1[C@H](c2ccc(F)cc2)[C@@H](c2ccc(O)cc2)N1CC[C@H](O)c1ccc(F)cc1`, the Activity in test [1] is -26%; in test [2] it was -22%.

Turning to `O=C1[C@H](c2ccc(F)cc2)[C@@H](c2ccc(O)cc2)N1CC[C@@H](O)c1ccc(F)cc1`, the Activity in test [1] is reported as -17%; in test [2], -5%.

Consider `O=C1[C@@H](c2ccc(F)cc2)[C@H](c2ccc(O)cc2)N1CC[C@@H](O)c1ccc(F)cc1`, for which the Activity in test [1] is listed as -18%; in test [2] it was -35%.

For `O=C1[C@@H](c2ccc(F)cc2)[C@H](c2ccc(O)cc2)N1CC[C@H](O)c1ccc(F)cc1`, the Activity is given as -25% in test [1] and -29% in test [2].

Regarding `O=C1[C@H](CC[C@H](O)c2ccc(F)cc2)[C@@H](c2ccc(O)cc2)N1c1ccc(F)cc1` [EZETIMIBE], the Activity in test [1] is -51%; in test [2] it was -47%.
